The values below come from ChEMBL document CHEMBL1138269, “Antimicrobial lexitropsins containing amide, amidine, and alkene linking groups” (J Med Chem, 2007).

Common to all, as to type: functional
The subject of experiment [1] is Mycolicibacterium fortuitum. The experiment in a line: Antibacterial activity against Mycobacterium fortuitum NCTC 10394. A digest of the protocol:
(§1)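 Broth microdilution in Mueller-Hinton broth. Samples were dissolved in sterile water to 200 µg mL-1 as the working solution and doubling dilutions were made across rows. Plates were incubated at 37 °C and inspected visually, with resazurin added as growth indicator. MIC reported in µg mL-1.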

A further experiment concerns Aspergillus niger. The experiment in a line: Antifungal activity against Aspergillus niger IMI 149007. A digest of the protocol:
(§2)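 Antifungal microdilution in Sabouraud broth. Test sample at 200 µg mL-1 working solution in sterile water was serially doubled down successive rows. Incubation was at 25 °C, followed by visual growth check and addition of resazurin indicator. Read-out is MIC in µg mL-1.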

Another experiment concerns Enterococcus faecalis. Briefly: Antibacterial activity against Streptococcus faecalis NCTC 775. A digest of the protocol: as §1
Another experiment relates to Candida albicans. Briefly: Antifungal activity against Candida albicans NCPF 3179. An outline of the steps:
as §2

The test system of another experiment is Staphylococcus aureus. Briefly: Antibacterial activity against methicillin-sensitive Staphylococcus aureus NCTC 6571. A digest of the protocol: as §1
Setting [2] is: Enterococcus faecalis, NCTC 775, read-out: MIC.
Setting [3] is: Candida albicans, read-out: MIC.
Setting [4] is: Staphylococcus aureus, NCTC 6571, read-out: MIC.

In brackets after ≈: the same amount, converted by molar mass.

Take `COc1cccc(C(=N)Nc2cc(C(=O)Nc3cc(C(=O)Nc4nc(C(=O)NCCCN(C)C)c(C(C)C)s4)n(C)c3)n(C)c2)c1`: the minimal inhibitory concentration (MIC) in experiment [1] was over 50 µg/mL; in the experiment with Aspergillus niger it was 50 µg/mL (≈ 77.2 µM); in the experiment on Enterococcus faecalis (setting [2]), 50 µg/mL (≈ 77.2 µM); in the experiment with Candida albicans (setting [3]) it was over 50 µg/mL; in the experiment on Staphylococcus aureus (setting [4]) it was 13 µg/mL (≈ 20.1 µM).

`CC(C)CCc1sc(NC(=O)c2cc(NC(=O)c3ccc(/C=C/c4cc5ccccc5nc4Cl)cc3)cn2C)nc1C(=O)NCCN1CCOCC1`: the minimum inhibitory concentration (MIC) (in experiment [1]; in the experiment with Aspergillus niger; in the experiment with Enterococcus faecalis (setting [2]); with Candida albicans (setting [3]); with Staphylococcus aureus (setting [4])) was over 50 µg/mL throughout.

As to `COc1cccc(C(=O)Nc2nc(C(=O)Nc3cc(C(=O)Nc4cc(C(=O)NCCC(=N)N)n(C)c4)n(C)c3)c(C(C)C)s2)c1`, the MIC is over 50 µg/mL in experiment [1]; over 50 µg/mL with Aspergillus niger; 13 µg/mL (≈ 20.5 µM) in the experiment on Enterococcus faecalis (setting [2]); over 50 µg/mL with Candida albicans (setting [3]); 13 µg/mL (≈ 20.5 µM) in the experiment on Staphylococcus aureus (setting [4]).

On to `CC(C)c1sc(NC(=O)c2cc(NC(=O)c3cc(NC=O)cn3C)cn2C)nc1C(=O)NCCCN(C)C`, for which the minimum inhibitory concentration (MIC) in experiment [1] came out at 19 µg/mL (≈ 35 µM); in the experiment with Aspergillus niger, 76 µg/mL (≈ 140 µM); with Enterococcus faecalis (setting [2]), 10 µg/mL (≈ 18.4 µM); in the experiment with Candida albicans (setting [3]), 76 µg/mL (≈ 140 µM); with Staphylococcus aureus (setting [4]), 5 µg/mL (≈ 9.21 µM).

Turning to `CN(C)CCCn1cnc(NC(=O)c2cc(NC(=O)c3cc(NC=O)cn3C)cn2C)c1`, the minimal inhibitory concentration (MIC) (in experiment [1]; in the experiment on Aspergillus niger; in the experiment with Enterococcus faecalis (setting [2]); with Candida albicans (setting [3]); with Staphylococcus aureus (setting [4])) was over 50 µg/mL each time.

For `CC(=N)Nc1cc(C(=O)Nc2cc(C(=O)Nc3nc(C(=O)NCCCN(C)C)c(CCC(C)C)s3)n(C)c2)n(C)c1`, the minimal inhibitory concentration (MIC) in experiment [1] was over 50 µg/mL; in the experiment with Aspergillus niger, over 50 µg/mL; in the experiment with Enterococcus faecalis (setting [2]), over 50 µg/mL; in the experiment with Candida albicans (setting [3]) it was 50 µg/mL (≈ 85.7 µM); in the experiment on Staphylococcus aureus (setting [4]) it was over 50 µg/mL.

With `CC(C)c1sc(NC(=O)c2cc(NC(=O)c3cc(NC(=O)c4cc5ccccc5cn4)cn3C)cn2C)nc1C(=O)NCCN1CCOCC1`, the minimum inhibitory concentration (MIC) (in experiment [1]; in the experiment on Aspergillus niger; in the experiment on Enterococcus faecalis (setting [2]); in the experiment on Candida albicans (setting [3]); in the experiment on Staphylococcus aureus (setting [4])) was over 50 µg/mL throughout.

`CC(C)CCc1sc(NC(=O)c2cc(NC(=O)c3ccc(/C=C/c4ccc5ccccc5n4)cc3)cn2C)nc1C(=O)NCCN1CCOCC1`: the minimal inhibitory concentration (MIC) (in experiment [1]; in the experiment with Aspergillus niger; in the experiment on Enterococcus faecalis (setting [2]); in the experiment with Candida albicans (setting [3]); with Staphylococcus aureus (setting [4])) was over 50 µg/mL in each case.

On to `CC(C)CCc1sc(NC(=O)c2cc(NC(=O)c3ccc(/C=C/c4ccc5ccccc5c4)cc3)cn2C)nc1C(=O)NCCN1CCOCC1`, for which the MIC (in experiment [1]; in the experiment with Aspergillus niger; with Enterococcus faecalis (setting [2]); with Candida albicans (setting [3]); in the experiment on Staphylococcus aureus (setting [4])) was over 50 µg/mL in each case.

For `CC(=N)Nc1cc(C(=O)Nc2cc(C(=O)Nc3nc(C(=O)NCCCN(C)C)c(C(C)C)s3)n(C)c2)n(C)c1`, the MIC in experiment [1] is over 50 µg/mL; in the experiment on Aspergillus niger, 50 µg/mL (≈ 90 µM); in the experiment with Enterococcus faecalis (setting [2]), 50 µg/mL (≈ 90 µM); in the experiment with Candida albicans (setting [3]), over 50 µg/mL; in the experiment on Staphylococcus aureus (setting [4]) it was 50 µg/mL (≈ 90 µM).

With `CN(C)CCCNC(=O)c1cc(NC(=O)c2cc(NC(=O)c3cc(NC(=O)c4ccc(Cl)c(Cl)n4)cn3C)cn2C)cn1C`, the minimal inhibitory concentration (MIC) was over 50 µg/mL in experiment [1]; 50 µg/mL (≈ 77.8 µM) against Aspergillus niger; over 50 µg/mL in the experiment with Enterococcus faecalis (setting [2]); 25 µg/mL (≈ 38.9 µM) in the experiment with Candida albicans (setting [3]); over 50 µg/mL in the experiment on Staphylococcus aureus (setting [4]).

Take `CC(C)n1cc(NC(=O)c2cc(NC(=N)c3ccccc3)cn2C)cc1C(=O)Nc1cc(C(=O)NCCCN(C)C)n(C)c1`: the MIC in experiment [1] is over 50 µg/mL; in the experiment with Aspergillus niger, over 50 µg/mL; in the experiment on Enterococcus faecalis (setting [2]) it was over 50 µg/mL; in the experiment on Candida albicans (setting [3]) it was over 50 µg/mL; with Staphylococcus aureus (setting [4]), 50 µg/mL (≈ 83.4 µM).

For the compound `COc1cccc(C(=O)Nc2cc(C(=O)Nc3cc(C(=O)Nc4cn(CCCN(C)C)cn4)n(C)c3)n(C)c2)c1`, the MIC (in experiment [1]; against Aspergillus niger; with Enterococcus faecalis (setting [2]); with Candida albicans (setting [3]); in the experiment on Staphylococcus aureus (setting [4])) was over 50 µg/mL each time.

Consider `COc1cccc(C(=O)Nc2ccc(C(=O)Nc3cc(C(=O)Nc4cc(C(=O)NCCN5CCOCC5)n(C)c4)n(C)c3)cc2)c1`, for which the MIC (in experiment [1]; with Aspergillus niger; in the experiment on Enterococcus faecalis (setting [2]); in the experiment with Candida albicans (setting [3]); with Staphylococcus aureus (setting [4])) was over 50 µg/mL in each case.

For `CC(C)CCc1sc(NC(=O)c2cc(NC(=O)c3ccc(/C=C/c4cnc5ccccc5c4)cc3)cn2C)nc1C(=O)NCCN1CCOCC1`, the minimum inhibitory concentration (MIC) is over 50 µg/mL in experiment [1]; over 50 µg/mL against Aspergillus niger; over 50 µg/mL in the experiment on Enterococcus faecalis (setting [2]); 50 µg/mL (≈ 70.8 µM) with Candida albicans (setting [3]); over 50 µg/mL in the experiment on Staphylococcus aureus (setting [4]).

Turning to `CC(C)c1sc(NC(=O)c2cc(NC(=O)c3cc(NC(=O)c4cc5ccccc5cn4)cn3C)cn2C)nc1C(=O)NCCCN(C)C`, the MIC in experiment [1] is 50 µg/mL (≈ 74.6 µM); against Aspergillus niger, over 50 µg/mL; in the experiment on Enterococcus faecalis (setting [2]), 50 µg/mL (≈ 74.6 µM); in the experiment with Candida albicans (setting [3]), 50 µg/mL (≈ 74.6 µM); with Staphylococcus aureus (setting [4]) it was 50 µg/mL (≈ 74.6 µM).

Consider `CC(=N)Nc1cc(C(=O)Nc2cc(C(=O)Nc3cc(C(=O)NCCCN(C)C)n(C)c3)n(C(C)C)c2)n(C)c1`, for which the minimum inhibitory concentration (MIC) in experiment [1] is over 50 µg/mL; in the experiment on Aspergillus niger, 50 µg/mL (≈ 93 µM); in the experiment on Enterococcus faecalis (setting [2]) it was 50 µg/mL (≈ 93 µM); in the experiment on Candida albicans (setting [3]), over 50 µg/mL; in the experiment on Staphylococcus aureus (setting [4]) it was 13 µg/mL (≈ 24.2 µM).

As to `COc1ccc(C(=O)Nc2cc(C(=O)Nc3cc(C(=O)Nc4cn(CCCN(C)C)cn4)n(C)c3)n(C)c2)cc1`, the MIC (in experiment [1]; against Aspergillus niger; in the experiment with Enterococcus faecalis (setting [2]); in the experiment with Candida albicans (setting [3]); with Staphylococcus aureus (setting [4])) was over 50 µg/mL each time.

Consider `CN(C)CCCNC(=O)c1cc(NC(=O)c2cc(NC(=O)c3cc(NC(=N)c4ccccc4)cn3C)cn2C)cn1C`, for which the MIC is over 50 µg/mL in experiment [1]; 50 µg/mL (≈ 87.5 µM) against Aspergillus niger; over 50 µg/mL with Enterococcus faecalis (setting [2]); over 50 µg/mL with Candida albicans (setting [3]); 50 µg/mL (≈ 87.5 µM) in the experiment with Staphylococcus aureus (setting [4]).

`COc1cccc(C(=N)Nc2cc(C(=O)Nc3cc(C(=O)Nc4nc(C(=O)NCCCN(C)C)c(CCC(C)C)s4)n(C)c3)n(C)c2)c1`: the MIC in experiment [1] was over 50 µg/mL; in the experiment with Aspergillus niger it was over 50 µg/mL; in the experiment with Enterococcus faecalis (setting [2]), 13 µg/mL (≈ 19.2 µM); in the experiment on Candida albicans (setting [3]), over 50 µg/mL; with Staphylococcus aureus (setting [4]) it was 3 µg/mL (≈ 4.44 µM).

Consider `Cn1cc(NC(=O)c2cc(NC(=O)c3ccc(NC(=O)c4cnc5ccccc5c4)cc3)cn2C)cc1C(=O)NCCN1CCOCC1`, for which the minimum inhibitory concentration (MIC) (in experiment [1]; against Aspergillus niger; with Enterococcus faecalis (setting [2]); in the experiment with Candida albicans (setting [3]); with Staphylococcus aureus (setting [4])) was over 50 µg/mL throughout.

Consider `Cn1cc(NC(=O)c2cc(NC(=O)c3ccc(/C=C/c4nc5ccccc5s4)cc3)cn2C)cc1C(=O)NCCN1CCOCC1`, for which the MIC in experiment [1] is over 50 µg/mL; against Aspergillus niger it was over 50 µg/mL; in the experiment with Enterococcus faecalis (setting [2]), 25 µg/mL (≈ 39.2 µM); in the experiment on Candida albicans (setting [3]), over 50 µg/mL; in the experiment on Staphylococcus aureus (setting [4]) it was 25 µg/mL (≈ 39.2 µM).

In the case of `CN(C)CCCn1cnc(NC(=O)c2cc(NC(=O)c3cc(NC(=O)c4cc5ccccc5cn4)cn3C)cn2C)c1`, the minimal inhibitory concentration (MIC) (in experiment [1]; in the experiment on Aspergillus niger; with Enterococcus faecalis (setting [2]); in the experiment with Candida albicans (setting [3]); with Staphylococcus aureus (setting [4])) was over 50 µg/mL in each case.

With `Cn1cc(NC(=O)c2cc(NC(=O)c3ccc(/C=C/c4nc5ccccc5o4)cc3)cn2C)cc1C(=O)NCCN1CCOCC1` (stereo in doubt; 72), the results for the MIC in the experiment on Enterococcus faecalis, in the experiment on Candida albicans and in the experiment on Staphylococcus aureus were 3 µg/mL (≈ 4.83 µM), 50 µg/mL (≈ 80.4 µM) and 3 µg/mL (≈ 4.83 µM), respectively.
